Results published in ChEMBL document CHEMBL4373697, “Cyclization of RGD Peptides by Suzuki-Miyaura Cross-Coupling” (J Med Chem, 2019).

Tests used:
Integrin alpha-V/beta-3 [1] = target: T1, Integrin alpha-V/beta-3 (Homo sapiens, UniProt P05106+P06756); test: Inhibition of human vitronectin binding to human integrin alphavbeta3 receptor after 1 hr by ELISA; assay type: protein-complex assay
Integrin alpha-V/beta-3 [2] = target: T1, Integrin alpha-V/beta-3; test: Binding affinity to integrin alphavbeta3 receptor in human WM115 cells assessed as inhibition of cell adhesion to vitronectin after 0.5 hr by fluorescence assay; assay type: cell-based
Integrin alpha-5/beta-1 = Integrin alpha-5/beta-1 (Homo sapiens, UniProt P05556+P08648); test: Inhibition of human fibronectin binding to human integrin alpha5beta1 incubated for 1 hr by ELISA; assay type: protein-complex assay
[3] = target: Integrin alpha-IIb/beta-3 (Homo sapiens, UniProt P05106+P08514); test: Inhibition of human fibronectin binding to human Integrin alpha2b beta3 receptor incubated for 1 hr by ELISA; assay type: protein-complex assay
[4] = Half-life in human plasma at 500 uM incubated for 24 hrs and measured up to 24 hrs by LC-MS analysis; assay type: ADME, cell-free
Procedure, shortened: (§1)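 Compound from DMSO stock (final DMSO ≤1%) in human citrate plasma, pH 7.5, incubated at 37 °C, 400 rpm, for 24 h. Aliquots were taken at 0, 1, 3, 6, 8 and 24 h and quenched with cold acetonitrile containing warfarin (50 µM final) as internal standard, then centrifuged. Supernatant was run by LC-MS; UV peak area was compared with the internal standard.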

[5] = Half-life in human plasma at 250 uM incubated for 24 hrs and measured up to 24 hrs by LC-MS analysis; assay type: ADME, cell-free; procedure, shortened: as §1

Chain of Integrin alpha-5/beta-1 (P05556 21-798 limits assumed): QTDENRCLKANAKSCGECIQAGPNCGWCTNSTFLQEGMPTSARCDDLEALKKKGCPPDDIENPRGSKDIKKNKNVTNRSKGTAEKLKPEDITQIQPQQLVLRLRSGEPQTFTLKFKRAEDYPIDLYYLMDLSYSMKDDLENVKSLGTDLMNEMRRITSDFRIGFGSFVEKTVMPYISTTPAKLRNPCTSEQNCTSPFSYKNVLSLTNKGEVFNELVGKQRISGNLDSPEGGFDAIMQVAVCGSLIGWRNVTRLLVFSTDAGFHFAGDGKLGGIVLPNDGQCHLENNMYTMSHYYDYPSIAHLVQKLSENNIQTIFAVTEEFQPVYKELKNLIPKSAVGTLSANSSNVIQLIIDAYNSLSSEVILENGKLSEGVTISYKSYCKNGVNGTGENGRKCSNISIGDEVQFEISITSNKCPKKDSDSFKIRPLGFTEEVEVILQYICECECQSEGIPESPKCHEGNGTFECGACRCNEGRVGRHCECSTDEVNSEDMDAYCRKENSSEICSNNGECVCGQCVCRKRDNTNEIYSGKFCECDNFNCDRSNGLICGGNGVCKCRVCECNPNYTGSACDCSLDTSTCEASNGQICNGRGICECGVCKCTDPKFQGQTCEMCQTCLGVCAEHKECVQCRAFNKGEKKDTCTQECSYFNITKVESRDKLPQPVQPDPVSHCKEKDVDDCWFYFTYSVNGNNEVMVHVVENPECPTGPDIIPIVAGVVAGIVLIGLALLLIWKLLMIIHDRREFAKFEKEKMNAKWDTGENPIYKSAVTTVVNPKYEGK
Chain of Integrin alpha-5/beta-1 (P08648 42-894 limits assumed): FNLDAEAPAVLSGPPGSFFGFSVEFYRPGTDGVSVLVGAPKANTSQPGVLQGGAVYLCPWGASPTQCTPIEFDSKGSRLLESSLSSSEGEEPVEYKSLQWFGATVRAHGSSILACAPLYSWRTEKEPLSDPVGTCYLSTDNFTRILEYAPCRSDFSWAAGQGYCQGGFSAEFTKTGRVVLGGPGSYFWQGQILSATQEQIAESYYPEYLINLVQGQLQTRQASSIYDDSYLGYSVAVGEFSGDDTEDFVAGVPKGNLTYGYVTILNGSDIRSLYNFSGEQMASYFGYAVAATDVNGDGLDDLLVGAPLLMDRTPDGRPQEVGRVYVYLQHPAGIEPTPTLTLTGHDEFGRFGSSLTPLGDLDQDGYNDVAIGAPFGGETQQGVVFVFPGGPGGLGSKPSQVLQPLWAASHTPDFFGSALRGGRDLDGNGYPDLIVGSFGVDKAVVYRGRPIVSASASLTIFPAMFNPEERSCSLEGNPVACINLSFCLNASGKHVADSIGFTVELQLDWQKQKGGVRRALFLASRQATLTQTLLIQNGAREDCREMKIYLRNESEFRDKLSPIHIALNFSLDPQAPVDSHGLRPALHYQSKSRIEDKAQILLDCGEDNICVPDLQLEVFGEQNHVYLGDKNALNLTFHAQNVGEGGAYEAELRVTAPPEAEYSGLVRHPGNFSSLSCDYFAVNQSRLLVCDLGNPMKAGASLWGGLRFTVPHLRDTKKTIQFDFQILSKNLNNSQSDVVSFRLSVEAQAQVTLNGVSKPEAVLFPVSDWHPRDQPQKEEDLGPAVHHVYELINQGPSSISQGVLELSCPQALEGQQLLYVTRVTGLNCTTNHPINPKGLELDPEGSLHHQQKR
Chain of Integrin alpha-5/beta-1 (P08648 895-1049 limits assumed): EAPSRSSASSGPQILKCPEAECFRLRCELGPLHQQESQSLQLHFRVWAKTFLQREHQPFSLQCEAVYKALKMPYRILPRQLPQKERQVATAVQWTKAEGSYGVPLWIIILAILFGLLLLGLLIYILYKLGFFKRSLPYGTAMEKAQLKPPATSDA
T1 sequence (P05106 27-788 limits assumed): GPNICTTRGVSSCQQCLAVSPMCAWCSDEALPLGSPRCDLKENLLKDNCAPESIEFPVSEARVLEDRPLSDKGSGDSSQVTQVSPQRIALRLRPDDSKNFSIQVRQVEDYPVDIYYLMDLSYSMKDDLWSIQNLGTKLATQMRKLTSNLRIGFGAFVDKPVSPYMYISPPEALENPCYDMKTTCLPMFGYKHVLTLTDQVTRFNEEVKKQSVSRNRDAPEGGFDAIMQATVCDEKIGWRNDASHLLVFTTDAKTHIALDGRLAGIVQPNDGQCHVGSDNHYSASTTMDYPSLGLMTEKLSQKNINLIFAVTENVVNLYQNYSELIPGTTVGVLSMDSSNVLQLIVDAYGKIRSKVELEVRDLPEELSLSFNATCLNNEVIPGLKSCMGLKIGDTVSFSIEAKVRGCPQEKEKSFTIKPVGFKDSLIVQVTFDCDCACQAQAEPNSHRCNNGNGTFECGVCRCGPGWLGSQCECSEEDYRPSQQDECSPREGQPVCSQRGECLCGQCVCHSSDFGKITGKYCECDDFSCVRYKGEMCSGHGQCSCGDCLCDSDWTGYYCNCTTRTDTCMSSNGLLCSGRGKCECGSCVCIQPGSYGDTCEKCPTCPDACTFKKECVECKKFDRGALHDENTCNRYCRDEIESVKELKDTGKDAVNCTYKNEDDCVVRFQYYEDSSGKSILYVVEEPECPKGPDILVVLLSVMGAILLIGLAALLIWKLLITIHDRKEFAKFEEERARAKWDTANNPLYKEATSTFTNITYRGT
T1 sequence (P06756 31-889 limits assumed): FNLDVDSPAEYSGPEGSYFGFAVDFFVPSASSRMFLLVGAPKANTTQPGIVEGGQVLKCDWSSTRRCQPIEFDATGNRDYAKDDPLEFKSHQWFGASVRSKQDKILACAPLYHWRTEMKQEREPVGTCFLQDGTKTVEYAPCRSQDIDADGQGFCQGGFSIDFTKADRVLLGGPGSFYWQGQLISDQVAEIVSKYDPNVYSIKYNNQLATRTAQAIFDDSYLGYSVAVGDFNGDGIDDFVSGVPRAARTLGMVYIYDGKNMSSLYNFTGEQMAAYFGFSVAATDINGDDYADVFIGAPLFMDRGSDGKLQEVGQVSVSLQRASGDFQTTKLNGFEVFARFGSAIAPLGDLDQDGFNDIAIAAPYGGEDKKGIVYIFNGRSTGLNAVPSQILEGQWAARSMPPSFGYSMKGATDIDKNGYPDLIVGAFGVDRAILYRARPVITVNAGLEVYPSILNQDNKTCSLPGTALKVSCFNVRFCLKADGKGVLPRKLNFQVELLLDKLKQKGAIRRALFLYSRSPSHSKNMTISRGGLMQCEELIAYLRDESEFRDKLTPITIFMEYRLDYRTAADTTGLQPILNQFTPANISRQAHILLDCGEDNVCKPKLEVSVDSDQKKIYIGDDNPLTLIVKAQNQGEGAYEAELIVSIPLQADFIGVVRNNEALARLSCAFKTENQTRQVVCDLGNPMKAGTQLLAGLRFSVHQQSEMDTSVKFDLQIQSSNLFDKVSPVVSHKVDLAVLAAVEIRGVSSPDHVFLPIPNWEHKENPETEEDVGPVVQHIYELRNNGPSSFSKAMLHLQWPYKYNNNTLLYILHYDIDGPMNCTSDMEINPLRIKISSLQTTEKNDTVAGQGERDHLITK
T1 sequence (P06756 891-1048 limits assumed): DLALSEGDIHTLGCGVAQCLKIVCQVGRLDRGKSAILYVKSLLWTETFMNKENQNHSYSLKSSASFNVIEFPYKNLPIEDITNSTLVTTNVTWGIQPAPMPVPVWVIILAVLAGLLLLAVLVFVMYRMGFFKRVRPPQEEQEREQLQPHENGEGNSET
Chain of Integrin alpha-IIb/beta-3 (P05106 27-788 limits assumed): as the sequence (P05106 27-788 limits assumed) above
Chain of Integrin alpha-IIb/beta-3 (P08514 32-887 limits assumed): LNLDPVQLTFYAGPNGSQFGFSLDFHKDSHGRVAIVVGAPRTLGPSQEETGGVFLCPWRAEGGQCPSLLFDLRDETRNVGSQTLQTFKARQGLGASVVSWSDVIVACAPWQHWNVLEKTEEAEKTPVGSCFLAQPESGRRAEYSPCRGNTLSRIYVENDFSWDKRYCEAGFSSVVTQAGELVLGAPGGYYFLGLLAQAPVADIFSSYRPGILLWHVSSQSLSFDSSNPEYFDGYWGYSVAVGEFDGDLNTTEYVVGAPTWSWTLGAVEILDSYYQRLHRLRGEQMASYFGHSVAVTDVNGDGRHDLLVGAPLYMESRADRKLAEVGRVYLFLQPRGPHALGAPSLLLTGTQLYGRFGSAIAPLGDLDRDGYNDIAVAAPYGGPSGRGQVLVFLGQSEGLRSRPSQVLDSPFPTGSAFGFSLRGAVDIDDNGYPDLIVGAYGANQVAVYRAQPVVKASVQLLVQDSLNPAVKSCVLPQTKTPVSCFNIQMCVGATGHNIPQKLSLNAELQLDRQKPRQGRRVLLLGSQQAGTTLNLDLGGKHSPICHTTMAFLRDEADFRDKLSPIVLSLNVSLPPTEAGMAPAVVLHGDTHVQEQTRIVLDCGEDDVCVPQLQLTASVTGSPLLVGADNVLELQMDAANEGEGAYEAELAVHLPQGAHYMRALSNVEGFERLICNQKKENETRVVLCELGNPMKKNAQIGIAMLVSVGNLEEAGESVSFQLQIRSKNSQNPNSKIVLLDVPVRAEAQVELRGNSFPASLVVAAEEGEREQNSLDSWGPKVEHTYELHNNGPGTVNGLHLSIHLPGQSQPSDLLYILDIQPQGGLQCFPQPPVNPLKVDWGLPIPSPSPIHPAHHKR
Chain of Integrin alpha-IIb/beta-3 (P08514 891-1039 limits assumed): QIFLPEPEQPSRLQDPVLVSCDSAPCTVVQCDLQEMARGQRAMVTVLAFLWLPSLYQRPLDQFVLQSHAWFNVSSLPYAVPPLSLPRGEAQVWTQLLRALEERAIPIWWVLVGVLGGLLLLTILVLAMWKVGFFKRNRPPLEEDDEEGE

| SMILES | IC50 (Integrin alpha-V/beta-3 [1]) | IC50 (Integrin alpha-V/beta-3 [2]) | IC50 (Integrin alpha-5/beta-1) | IC50 [3] | half-life at 500 µM [4] | half-life at 250 µM [5] |
| --- | --- | --- | --- | --- | --- | --- |
| CN1C(=O)[C@H](Cc2ccccc2)NC(=O)[C@H](CC(=O)O)NC(=O)CNC(=O)[C@H](CCCNC(=N)N)NC(=O)c2cccc(c2)-c2cccc3c(c[nH]c23)C[C@@H]1C(N)=O | 5.4 to 13.9 nM | 9400 nM | 547 nM | 5800 nM | > 1440 min |  |
| CN1C(=O)[C@H](CC(=O)O)NC(=O)CNC(=O)[C@H](CCCNC(=N)N)NC(=O)c2ccc(cc2)-c2cccc3c(c[nH]c23)C[C@H]1C(N)=O | 239 nM | > 500000 nM | > 10000 nM |  |  |  |
| CN1C(=O)[C@H](Cc2ccccc2)NC(=O)[C@H](CC(=O)O)NC(=O)CNC(=O)[C@H](CCCNC(=N)N)NC(=O)CCCCc2cccc3c(c[nH]c23)C[C@@H]1C(N)=O | 36.2 nM | > 500000 nM | 563 nM |  |  |  |
| CN1C(=O)[C@H](Cc2ccccc2)NC(=O)[C@H](CC(=O)O)NC(=O)CNC(=O)[C@H](CCCNC(=N)N)NC(=O)CCc2cccc3c(c[nH]c23)C[C@@H]1C(N)=O | 12.8 nM | 250000 nM | 325 nM | 5030 nM |  |  |
| CN1C(=O)[C@H](Cc2ccccc2)NC(=O)[C@H](CC(=O)O)NC(=O)CNC(=O)[C@H](CCCNC(=N)N)NC(=O)CCCCCc2cccc3c(c[nH]c23)C[C@@H]1C(N)=O | 38.9 nM | > 500000 nM | 419 nM |  |  |  |
| CN1C(=O)[C@H](Cc2ccccc2)NC(=O)[C@H](CC(=O)O)NC(=O)CNC(=O)[C@H](CCCNC(=N)N)NC(=O)c2ccc(cc2)-c2ccc3c(c[nH]c3c2)C[C@@H]1C(N)=O | 14.9 nM | 244000 nM | 2720 nM | > 10000 nM |  |  |
| CN1C(=O)[C@H](Cc2ccccc2)NC(=O)[C@H](CC(=O)O)NC(=O)CNC(=O)[C@H](CCCNC(=N)N)NC(=O)c2ccccc2-c2cccc3c(c[nH]c23)C[C@@H]1C(N)=O | 64.6 nM | 158000 nM | 1.92 nM |  |  |  |
| N=C(N)NCCC[C@@H]1NC(=O)c2cccc(c2)-c2cccc3c(c[nH]c23)C[C@@H](C(N)=O)NC(=O)[C@H](CC(=O)O)NC(=O)CNC1=O | 19 nM | > 500000 nM | 8030 nM |  |  |  |
| CN1C(=O)[C@H](CC(=O)O)NC(=O)CNC(=O)[C@H](CCCNC(=N)N)NC(=O)c2ccc(cc2)-c2cccc3c(c[nH]c23)C[C@@H]1C(N)=O | 537 nM | > 500000 nM | > 10000 nM |  |  |  |
| CN1C(=O)[C@H](Cc2ccccc2)NC(=O)[C@H](CC(=O)O)NC(=O)CNC(=O)[C@H](CCCNC(=N)N)NC(=O)CCCc2cccc3c(c[nH]c23)C[C@@H]1C(N)=O | 34 nM | > 500000 nM | 154 nM |  |  |  |
| CCN(CC)CCOC(=O)c1ccc(N)cc1 [PROCAINE] |  |  |  |  |  | 30 min |

Results, then the molecule that gave them:

| IC50 (Integrin alpha-V/beta-3 [1]) | IC50 (Integrin alpha-V/beta-3 [2]) | IC50 (Integrin alpha-5/beta-1) | IC50 [3] | half-life at 500 µM [4] | half-life at 250 µM [5] | SMILES |
| --- | --- | --- | --- | --- | --- | --- |
| 59.2 nM | 310000 nM | > 10000 nM |  |  |  | N=C(N)NCCC[C@@H]1NC(=O)c2ccc(cc2)-c2ccc3c(c[nH]c3c2)C[C@H](C(N)=O)NC(=O)[C@H](Cc2ccccc2)NC(=O)[C@H](CC(=O)O)NC(=O)CNC1=O |
| 579 nM | > 500000 nM | 5670 nM |  |  |  | N=C(N)NCCC[C@@H]1NC(=O)c2ccc(cc2)-c2cccc3c(c[nH]c23)C[C@@H](C(N)=O)NC(=O)[C@@H](Cc2ccccc2)NC(=O)[C@H](CC(=O)O)NC(=O)CNC1=O |
| 23 nM | 11100 nM | 835 nM | > 10000 nM |  |  | CN1C(=O)[C@H](Cc2ccccc2)NC(=O)[C@H](CC(=O)O)NC(=O)CNC(=O)[C@H](CCCNC(=N)N)NC(=O)c2ccc(cc2)-c2cccc3c(c[nH]c23)C[C@@H]1C(N)=O |
| 491 nM | > 500000 nM | 3660 nM |  |  |  | N=C(N)NCCC[C@@H]1NC(=O)c2ccc(cc2)-c2cccc3c(c[nH]c23)C[C@@H](C(N)=O)NC(=O)[C@H](CC(=O)O)NC(=O)CNC1=O |
| 17.7 nM | 51000 nM | 9290 nM | > 10000 nM |  |  | N=C(N)NCCC[C@@H]1NC(=O)c2ccc(cc2)-c2cccc3c(c[nH]c23)C[C@H](C(N)=O)NC(=O)[C@H](Cc2ccccc2)NC(=O)[C@H](CC(=O)O)NC(=O)CNC1=O |
| 65 nM | > 500000 nM | 983 nM |  |  |  | N=C(N)NCCC[C@@H]1NC(=O)c2cccc(c2)-c2cccc3c(c[nH]c23)C[C@@H](C(N)=O)NC(=O)[C@@H](Cc2ccccc2)NC(=O)[C@H](CC(=O)O)NC(=O)CNC1=O |
| 41.3 nM | > 500000 nM | 5940 nM | > 10000 nM |  |  | N=C(N)NCCC[C@@H]1NC(=O)c2ccc(cc2)-c2cccc3c(c[nH]c23)C[C@H](C(N)=O)NC(=O)[C@H](CC(=O)O)NC(=O)CNC1=O |
| 95.2 nM | > 500000 nM | 2160 nM |  |  |  | CN1C(=O)[C@@H](Cc2ccccc2)NC(=O)[C@H](CC(=O)O)NC(=O)CNC(=O)[C@H](CCCNC(=N)N)NC(=O)c2ccc(cc2)-c2cccc3c(c[nH]c23)C[C@H]1C(N)=O |
